# Screens as filed in PubChem BioAssay.
# Compounds with a hit are over-represented: about 3.7% of the library has one in this group of screens.
# KCNK3 block – human KCNK3 channel inhibitors, primary screen, CHO cells, FluxOR thallium flux, B-score; Potassium channel subfamily K member 3 (Homo sapiens), O14649; FluxOR fluorescence; hits give low values; B-score at 10 µM; actives 0.84% (n = 340,000); AID 602410, 2012;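 active = B-score under library mean minus 4 SD, starting fluorescence ratio at most library mean plus 5 SD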;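 note: more negative B-score means stronger inhibition of thallium flux through KCNK3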
# KCNQ1 block – inhibitors of human KCNQ1 channel, primary screen, cell-based, thallium flux, high-throughput; Potassium voltage-gated channel subfamily KQT member 1 (Homo sapiens), P51787; CHO-K1 KCNQ1, FluxOR thallium flux fluorescence; hits give high values; B-score at 10 µM; actives 1.3% (n = 310,000);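 active = compounds whose thallium flux B-score, printed positive for inhibition, exceeds three library SD while starting fluorescence stays within three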;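 note: channel opened by potassium depolarization with thallium stimulus after 20 min compound exposure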
# Kir21 block – inhibitors of mouse Kir2.1 inward-rectifier potassium channel; HEK293-Kir2.1, FluxOR thallium flux fluorescence; hits give low values; AID 1672, 2009; B-score at 10 µM; actives 0.85% (n = 310,000);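 active = fluorescence ratio B-score at or below minus 3 SD of library scores, with starting-brightness B-score within 2 SD, cut at about -4.2 in these data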;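 note: channel flux triggered by added potassium and thallium sulfate stimulus; B-score of peak minus minimum fluorescence over baseline after thallium stimulus; more negative B-score means stronger Kir2.1 block with less thallium influx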
# Target sequence (P35561 whole entry, looked up): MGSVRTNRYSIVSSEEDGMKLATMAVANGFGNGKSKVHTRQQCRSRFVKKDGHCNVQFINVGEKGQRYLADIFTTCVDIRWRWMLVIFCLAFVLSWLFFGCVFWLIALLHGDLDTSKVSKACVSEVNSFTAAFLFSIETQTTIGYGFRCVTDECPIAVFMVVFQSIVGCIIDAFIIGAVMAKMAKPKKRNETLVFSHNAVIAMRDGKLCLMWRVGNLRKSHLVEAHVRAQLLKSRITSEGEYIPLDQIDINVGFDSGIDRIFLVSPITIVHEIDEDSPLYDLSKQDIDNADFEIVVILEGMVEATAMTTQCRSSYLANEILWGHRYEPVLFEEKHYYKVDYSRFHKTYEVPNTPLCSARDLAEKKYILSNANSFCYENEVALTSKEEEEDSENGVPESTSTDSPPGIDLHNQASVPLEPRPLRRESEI
# KCNK9 inh – KCNK9 potassium channel inhibitors, primary screen, HEK293 cells, thallium flux | actives 1.2% (n = 310,000) | FluxOR thallium flux fluorescence; hits give low values | B-score at 10 µM;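 active = ratio B-score over 3 SD below the library mean, with starting fluorescence within 5 SD of its mean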;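 note: negative B-score means less thallium flux so channel inhibition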
# KCNQ1 act – potentiators or activators of KCNQ1 channel, primary screen, cell-based, thallium flux, high-throughput; B-score at 10 µM; CHO-K1 KCNQ1, thallium flux FluxOR fluorescence; hits give high values; Potassium voltage-gated channel subfamily KQT member 1 (Homo sapiens), P51787; actives 0.35% (n = 310,000);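 active = fluorescence ratio B-score, a plate-corrected score, at least three library SD, with initial intensity B-score within 5 SD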
#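 System: Stable KCNQ1 CHO-K1 line | Incubation: 90 min dye loading and 20 min compound exposure, both at room temperature | Measure: Ratio B score | Medium: Assay buffer for compound exposure, DMSO matched across wells | Compound dosing: Single-concentration screen | Probe or stimulus: K+/Tl+ depolarizing stimulus | Measured by: Kinetic FluxOR fluorescence, 10 s baseline plus 110 s post-stimulus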
# hERG rescue – hERG rescue from dofetilide block, primary screen, cell-based, CHO-hERG, FluxOR thallium flux, dofetilide IC70; dofetilide IC70 present; activation (rescue from dofetilide block), less the hit threshold, % at 10 µM; Voltage-gated inwardly rectifying potassium channel KCNH2 (Homo sapiens), Q12809; AID 1511, 2009; actives 0.51% (n = 310,000);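 active = activation above the mean of controls blocked by dofetilide plus 5 SD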;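 note: thallium influx through hERG after potassium depolarization seen as dye fluorescence rise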
# KCNK3 inh conf – retest of human KCNK3 channel inhibitors, confirmation, CHO cells, FluxOR thallium flux, triplicate | shares compounds with KCNK3 block | FluxOR fluorescence; 0% buffer, 100% carvedilol maximal block | ratio percent of control, % at 10 µM | actives 99% (n = 2,400) | AID 651638, 2012;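 active = ratio percent of control, averaged over triplicates, above buffer control mean plus 5 SD, cut at about 64% in these data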;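 note: ratio is the fluorescence rise from min to max over baseline after thallium stimulus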
# KCNK3 noninduced – thallium flux inhibition in non-induced cells, primary screen, counter-screen for KCNK3 inhibitor project, cell-based, non-induced KCNK3 line, FluxOR thallium, triplicate; actives 40% (n = 2,400); AID 651747, 2012; non-induced KCNK3 parental cells; hits give low values; thallium flux ratio (lower = more inhibition) at 10 µM; shares compounds with KCNK3 block;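 active = thallium flux ratio, averaged over three wells, more than 5 SD below the buffer control mean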;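 note: host cells are CHO cells without KCNK3 induction; ratio is peak minus trough fluorescence over baseline then normalized to buffer controls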
# * = called active by the depositor; i = inactive; / = no result shown.
SMILES,KCNK3 block,KCNQ1 block,Kir21 block,KCNK9 inh,KCNQ1 act,hERG rescue,KCNK3 inh conf,KCNK3 noninduced
CC1Cc2ccccc2N1C(=O)CSc1nnc(Cc2ccccc2)n1CCc1ccccc1 (stereo not drawn),i,i,-1.64,i,i,-7.7,/,/
C(=Cc1c[nH]c2ccccc12)c1nccc2ccccc12,-14.1*,/,/,/,/,/,167.3*,0.0443*
N#CC1=C(N)n2c(s/c(=C\c3ccco3)c2=O)=C(C#N)C1c1ccco1 (stereo not drawn),i,i,-0.55,i,i,-6.7,/,/
CC1CC(C)CN(CC(=O)N2CCOCC2)C1 (stereo not drawn),i,i,-1.14,i,i,-9.6,/,/
O=C(COc1ccc(S(=O)(=O)NC2CCCCC2)cc1Cl)N1CCN(c2ccccc2)CC1,i,i,0.62,i,i,-9.0,/,/
Cc1ccc2[nH]c3c(N4CCN(Cc5ccccc5)CC4)ncnc3c2c1,-10.1*,i,-1.81,i,i,-25.3,130.0*,0.112*
COc1ccc(CCN(Cc2cc3cc(C)cc(C)c3nc2Cl)C(=O)C2CC2)cc1,-10.8*,i,1.08,i,i,-17.3,98.3*,i
COc1ccc([N+](=O)[O-])cc1NS(=O)(=O)c1cccc(C(=O)O)c1,i,i,-0.1,i,i,-10.2,/,/
O=C(Cn1nc(-c2ccccc2)nc1-c1ccccc1)OC1CCCCC1,-10.1*,i,-0.25,i,i,-10.2,104.3*,i
Cc1cccc(NC(=S)NC(=O)C(c2ccccc2)c2ccccc2)n1,i,i,1.8,i,i,-6.2,/,/
CN(C)CCCNCCCNC(=O)/C(=N\O)c1ccccn1,i,i,1.3,i,i,-8.3,/,/
c1ccc(-c2nc(NCc3cccnc3)c3ccccc3n2)cc1,-9.18*,i,-1.52,i,i,-15.1,110.7*,0.15*
CCOC(=O)C1CCN(c2nc3c(C)cccn3c(=O)c2/C=C(\C#N)S(=O)(=O)c2ccccc2)CC1,-9.32*,i,-0.99,i,i,-12.6,95.0*,i
COCCN(CCOC)S(=O)(=O)c1ccc(C(=O)Nc2ccc(S(=O)(=O)Nc3nccc(C)n3)cc2)cc1,-8.94*,i,1.25,i,i,-1.2,70.3*,i
O=C(C1=C[C@@H](c2coc3ccccc3c2=O)C[C@@H](OCCCCO)O1)N1CCN(Cc2ccc3c(c2)OCO3)CC1,i,i,0.47,i,i,-24.5,/,/
O=C(NC(=S)NNC(=O)c1ccc(Cl)cc1Cl)c1cccnc1,i,i,0.01,i,i,-8.6,/,/
C/C(=N\N)c1c(-c2ccccc2)c2cc(C)ccc2[nH]c1=O,i,i,0.14,i,i,-13.6,/,/
COc1ccccc1OCCn1cc(C(=O)c2ccco2)c2ccccc21,-11.8*,i,-2.14,-7.37*,i,-12.4,102.3*,i
OC1(c2ccc(OC(F)F)cc2)CSC(=Nc2cccnc2)N1Cc1ccco1 (stereo not drawn),-11.4*,i,0.77,i,i,-33.5,96.7*,i
Cc1nc(N)nc(N)c1-c1ccc(Cl)c(Cl)c1,i,/,/,/,/,/,/,/
COc1ccccc1-n1c(C)c(C(C)=O)c2cc(O)ccc21,i,i,0.26,i,i,-7.6,/,/
